5 compounds from ChEMBL document CHEMBL2321791, “A new cytotoxic quinolone alkaloid and a pentacyclic steroidal glycoside from the stem bark of Crataeva nurvala: study of anti-proliferative and apoptosis inducing property” (Eur J Med Chem, 2013) can be followed below.

Calls of active or inactive are those of the source. No cut-off for these calls is given here.

Data set [1] concerns PC-3. Briefly: Cytotoxicity against human PC3 cells. The data set is classed as functional, cell-based. The method in brief: (§1)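 MTT viability assay. Cells were plated at 3 × 10³ cells/well and treated in triplicate with a range of concentrations, with final DMSO at 0.2%. After 48 h incubation, MTT (0.5 mg/mL) was added for a further 4 h at 37 °C. Formazan was read by optical density at 570 nm and percentage viability calculated.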

In data set [2] the test system is MCF7. The experiment in a line: Cytotoxicity against human MCF7 cells. The data set is classed as functional, cell-based. An outline of the steps:
as §1

The test system of data set [3] is HeLa. The experiment in a line: Cytotoxicity against human HeLa cells. The class given is functional, cell-based. An outline of the steps: as §1
Data set [4] has as its system HeLa. The experiment in a line: Cell cycle arrest in human HeLa cells assessed as cells at G1 phase at 1 uM measured after 24 hrs by propidium iodide/FACS analysis (reference value: 14.7%). The class given is functional.
Data set [5] relates to HeLa. Briefly: Cell cycle arrest in human HeLa cells assessed as cells at G0 phase at 1 uM measured after 24 hrs by propidium iodide/FACS analysis (reference value: 68.6%). The class given is functional. For orientation: Flow cytometry measures light scatter and fluorescence of single cells or particles in a stream.
The test system of data set [6] is HeLa. The experiment in a line: Inhibition of cell migration in human HeLa cells at 50 uM for 24 hrs by wound healing assay. The data set is classed as functional, cell-based. An outline of the steps: (§2)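 Wound-healing (scratch) assay. Cells were seeded at 5.5 × 10⁵ cells/well in 6-well plates and grown overnight to a confluent monolayer. After 24 h serum starvation, the monolayer was scratched with a pipette tip, washed with serum-free medium and photographed at 0 h. Cells were then treated for 24 h in 1% serum medium with compound or DMSO vehicle. Scratched area was quantified in three random fields per treatment across three independent experiments.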

Data set [7] has as its system PC-3. Briefly: Inhibition of colony formation in human PC3 cells at sub-lethal dose measured after 5 days by colony formation assay. The class given is functional, cell-based. An outline of the steps: (§3)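 Clonogenic assay. Cells were seeded at 1 × 10³ cells/well in 6-well plates, and the medium was replaced after 24 h. Cells were then exposed to various concentrations of compound, alongside DMSO vehicle, for 5 days at 37 °C in 5% CO₂. Colonies were fixed with 4% paraformaldehyde, stained with 0.5% crystal violet, then counted and averaged over randomly chosen fields (n = 3).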

The test system of data set [8] is HeLa. The experiment in a line: Inhibition of colony formation in human HeLa cells at sub-lethal dose measured after 5 days by colony formation assay. The class given is functional, cell-based. An outline of the steps: as §3
In data set [9] the test system is MCF7. The experiment in a line: Inhibition of cell migration in human MCF7 cells at 80 uM for 24 hrs by wound healing assay. The data set is classed as functional, cell-based. An outline of the steps:
as §2

In data set [10] the test system is HeLa. The experiment in a line: Cell cycle arrest in human HeLa cells assessed as cells at G1 phase at 50 uM measured after 24 hrs by propidium iodide/FACS analysis (reference value: 14.7%). The class given is functional.
Data set [11] relates to HeLa. The experiment in a line: Inhibition of colony formation in human HeLa cells measured after 5 days by colony formation assay. The data set is classed as functional, cell-based. An outline of the steps: as §3
In data set [12] the test system is MCF7. Briefly: Inhibition of cell migration in human MCF7 cells at 50 uM for 24 hrs by wound healing assay. The class given is functional, cell-based. An outline of the steps: as §2
For data set [13], the system named is PC-3. Briefly: Inhibition of cell migration in human PC3 cells at 50 uM for 24 hrs by wound healing assay. The data set is classed as functional, cell-based. An outline of the steps: as §2
The test system of data set [14] is HeLa. The experiment in a line: Cytotoxicity against human HeLa cells at 50 uM measured after 48 hrs by MTT assay. The class given is cell-based. An outline of the steps: as §1
In general terms: Tetrazolium dyes change colour on reduction, which living cells bring about.

Data set [15] deals with HeLa. Briefly: Cell cycle arrest in human HeLa cells assessed as cells at G0 phase at 50 uM measured after 24 hrs by propidium iodide/FACS analysis (reference value: 68.6%). The class given is functional.
Data set [16] has as its system HeLa. The experiment in a line: Inhibition of cell migration in human HeLa cells at 80 uM for 24 hrs by wound healing assay. The data set is classed as functional, cell-based. The method in brief: as §2
Data set [17] deals with PC-3. The experiment in a line: Cytotoxicity against human PC3 cells at 50 uM measured after 48 hrs by MTT assay. The class given is cell-based. Particulars: pc-3, 48 h. The method in brief: as §1
Data set [18] deals with PC-3. The experiment in a line: Inhibition of cell migration in human PC3 cells at 80 uM for 24 hrs by wound healing assay. The data set is classed as functional, cell-based. The method in brief: as §2

As to `COc1cc(OC)c2c(=O)c(-c3ccccc3)cn(C)c2c1`, the result in [1], in data set [2] and in data set [3] was inactive.

For `COc1cc(OC)c2c(O)c(-c3ccccc3)cnc2c1`, the outcome in [1], in data set [2] and in data set [3] was inactive.

Consider `CC[C@@]1(O)C(=O)OCc2c1cc1n(c2=O)Cc2cc3ccccc3nc2-1` [CAMPTOTHECIN], for which the values for the Activity in data set [4] and in data set [5] were 17.7% and 68.6%, respectively.

As for `CCn1cc(-c2ccccc2)c(=O)c2c(OC)cc(OC)cc21` [CRATAEMINE], the result in data set [6], in data set [7], in data set [8], in [13], in [16] and in data set [18] was Active. Also, the result in data set [9] and in [12] was inactive. The Activity is 17.2% in data set [10]; “Dose-dependent effect” in [11]; “Non-toxic” in [14]; 76.8% in data set [15]; “Non-toxic” in data set [17].

Turning to `CC(C)[C@@H]1CC[C@@H](C)[C@H]2[C@@H]1C[C@H]1[C@@H]3CC=C4C[C@@H](O[C@@H]5O[C@H](CO)[C@@H](O)[C@H](O)[C@H]5O)CC[C@]4(C)[C@H]3CC[C@]21C` [CRATAENOSIDE], the result in [6], in data set [7], in [8], in data set [13], in data set [16] and in data set [18] was Active. The result in data set [9] and in [12] was inactive. The Activity in [10] is 22.5%; in data set [11], “Dose-dependent effect”; in [14] it was “Non-toxic”; in data set [15], 63.5%; in [17], “Non-toxic”.
